Rows were chosen to be rich in hits. Some 1.5% of all compounds tested hit in one or more screens of this group.
ZTA DNA inh = blocks Epstein-Barr virus ZTA, an EBNA-1 counter-screen; 320,000 tested, 0.15% active; P03206; ZTA-DNA binding, fluorescence polarization; AID 2234; inhibition, % at 11 µM; in the data active = inhibition above about 33%
LANA-H2A inh = blocks KSHV LANA binding to histone H2A/H2B; Q9QR71; inhibition, % (concentration not given with the values); 320,000 tested, 0.6% active; cell-free LANA-H2A/H2B peptide, fluorescence polarization; in the data active = inhibition mostly above about 10%, no sharp cut-off; inactive = mostly below about 6.7%
CSN deneddyl inh = blocks human CSN-mediated cullin deneddylation; Purified CSN, SCF-Nedd8-OG deneddylation, fluorescence polarization; inhibition, % at 12.5 µM; 360,000 tested, 0.38% active;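 active = pattern-corrected inhibition above about 35%, with an unprinted fluorescence ratio check between 0.5 and 1.5, limit read from the data, passing the limit was not always enough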;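 note: 0% = enzyme with substrate and 100% = substrate without enzyme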
Target sequence (Q92905 whole entry, looked up, one chain of several): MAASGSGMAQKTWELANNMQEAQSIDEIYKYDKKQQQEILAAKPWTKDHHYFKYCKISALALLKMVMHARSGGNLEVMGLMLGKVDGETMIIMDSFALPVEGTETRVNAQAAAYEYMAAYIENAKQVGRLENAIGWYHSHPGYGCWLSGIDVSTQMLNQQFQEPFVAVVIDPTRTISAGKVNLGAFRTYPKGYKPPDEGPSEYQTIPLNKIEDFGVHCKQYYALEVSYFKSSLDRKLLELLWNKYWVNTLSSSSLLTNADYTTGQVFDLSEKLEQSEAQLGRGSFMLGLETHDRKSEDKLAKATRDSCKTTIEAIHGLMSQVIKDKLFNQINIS
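Assay system: HEK293T-derived human Csn5 enzyme; quantity: 0.24 nM enzyme; medium: Tris/NaCl/DTT buffer, pH 7.5; also added: substrate SCFSkp2-Nedd8OG, 10 nM; doses: 12.5 µM compound; schedule: 90 min reaction at room temperature; signal: FP; read-out: % inhibition of substrate cleavage by Csn5; benchmarks: substrate-only high control, full reaction low control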
HNF4A DNA FP = change in binding of human HNF4 alpha to DNA | P41235 | HNF4a-FITC DNA binding, fluorescence polarization, 1 h | activity change, % at 10 µM | 360,000 tested, 0.3% active | AID 1224865; in the data active = activity change above about 30%, passing the limit was not always enough
Bfl-1 A1 inh = inhibitors of the anti-apoptotic protein A1, read as caspase activation. MEF A1-2A-BIM cells, Caspase-Glo 3/7 luminescence, 3 h; percent of clofoctol response, vehicle zero. AID 2462. 330,000 tested, 0.066% active. caspase activation, % (concentration not given with the values);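 active = over half of replicate activation scores above 10%, or exactly half above 10 with the replicate mean above 10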
EBNA-1 inh = blocks EBNA-1 binding to DNA; EBNA-1 DNA binding, fluorescence polarization; inhibition, % at 14.8 µM; 300,000 tested, 0.34% active; in the data active = inhibition above about 28%
* = called active by the depositor; / = no result shown; + = active, no number; ! = repeats disagree.

SMILES | ZTA DNA inh | LANA-H2A inh | CSN deneddyl inh | HNF4A DNA FP | Bfl-1 A1 inh | EBNA-1 inh
Cc1nc2nc(SCC(=O)NCCCN3CCCCCC3)nn2c(C)c1Cc1ccccc1 | -13 | 3 | 88* | 68* | 0 | 0
CC(C)c1nc2sc3c(SCC(=O)NCc4ccco4)ncnc3c2c2c1CCC2 | -2 | -5 | 46* | -23 | 0 | -14
Cc1nc2sc3c(c2c2nnc(SCC(=O)NCc4ccco4)n12)CCCC3 | 0 | -1 | 3 | -1 | 1 | 5
C[C@]12CC[C@@H]3c4cc(O)c(O)cc4CC[C@H]3[C@@H]1CC[C@@H]2O | 9 | 29* | -4 | 3 | -1 | 3
O=S(=O)(c1ccc(Cl)cc1)N1CCc2ccccc21 | -3 | -94 | 54* | 93* | 1 | -2
S=c1[nH]nc(-c2ccco2)n1-c1ccccc1Cl | -10 | 7 | -1 | -1 | 0 | 6
CCOc1ccc(CCNC(=O)CCC(=O)c2cccs2)cc1OCC | / | -1 | -3 | 3 | -1 | /
Oc1ccc(/C=N/Nc2ccc(Cl)nn2)c(O)c1O | -9 | 5 | 7 | -1 | 0 | 2
Cc1noc(C)c1S(=O)(=O)Nc1ccc2c(c1)CC(=O)N([C@H](C)CO)C[C@H](C)[C@H](CN(C)S(=O)(=O)c1ccc(F)cc1)O2 | / | 6 | 0 | -2 | -1 | /
Cc1ccc(/C(N)=N/OC(=O)c2cccc(F)c2)cc1 | 5 | 4 | 2 | 4 | -4 | -4
O=C(CN1C(=O)S/C(=C\c2cc(Cl)c(O)c(Cl)c2)C1=O)Nc1ccccc1 | -4 | -5 | 29 | 38* | 0 | -7
O=C(NCC1CC1)c1ccc(-c2cn[nH]c2)c2ccoc12 | / | / | 3 | 0 | / | /
Oc1cc(Br)ccc1C=Nc1ccc(N2CCCCC2)cc1 | 10 | -1 | -2 | 37* | 0 | -1
Cc1c(CCO)c(=O)[nH]n1S(=O)(=O)c1ccc(F)cc1 | -23 | 14* | -2 | 2 | 1 | -8
C[C@H](CO)N1C[C@H](C)[C@@H](CN(C)C(=O)Nc2ccccc2)Oc2ccc(NC(=O)Nc3ccccc3)cc2C1=O | / | -367 | -5 | -1 | -1 | /
CCCCn1c(=O)[nH]c(=O)c2c1nc(Cn1ncc(Cl)c(Cl)c1=O)n2CCC | 10 | -9 | 9 | -2 | 6.8* | 7
O=C(N/N=C/c1c(O)ccc2ccccc12)c1ccc(CO)nc1 | -3 | -5 | 29 | 42* | 0 | -5
Cc1ccc(C)c(N2CCN(C(=O)c3cc4ccccn4n3)CC2)c1 | 3 | 30* | -41 | -19 | 2 | -3
Cc1ccc(OCC(=O)N(C)Cc2ccccc2)c([N+](=O)[O-])n1 | -22 | 17* | -5 | 1 | 0 | 9
CCC(C)NCCOCCOc1ccc(Cl)c2ccccc12 (stereo not drawn) | -22 | 12* | 0 | 3 | 1 | -9
COc1ccccc1N1C(=O)c2cccc3c(Cl)ccc(c23)C1=O | 12 | -2 | -3 | 1 | 7.8* | 16
COc1ccc(S(=O)(=O)N(C)C[C@@H]2Oc3c(NS(C)(=O)=O)cccc3C(=O)N([C@@H](C)CO)C[C@H]2C)cc1 | / | 4 | -1 | -2 | 0 | /
O=C(CNC(=O)c1cccc(F)c1)N/N=C/c1ccc([N+](=O)[O-])s1 | -15 | 14* | -1 | -5 | 1 | 10
C#CCOCCOCCOCCNc1nc(N2CCOCC2)nc(N2CCN(C(=O)CCCCCCCCCCNC(=O)[C@H](CO)n3cc(CCCCCN)nn3)CC2)n1 | 24 | -3 | -3 | -2 | 0 | 16
Cc1cc(NC(=O)CCC(=O)N(Cc2cccs2)C(C)(C)C(=O)NC2CCCCC2)no1 | 2 | -8 | 2 | 5 | 0 | -5
CC(C)CN1CCN(Cc2nc3ccccc3s2)CC1CCO (stereo not drawn) | 20 | -1 | 7 | -5 | 1 | 3
COc1ccccc1-c1cccc([C@@H]2C[C@H]3[C@H](CON3C)CN2C(=O)C(C)(C)C)c1 | / | / | -5 | 1 | / | /
CN1/C(=C\C=Nc2ccc3ccccc3c2)C(C)(C)c2ccccc21 | 8 | -10 | 15 | 30 | 0 | -11

From PubChem BioAssay
